Converted amounts (≈) assume the structure as drawn.
Assays:
Assay type in all cases: functional, organism-based
[1] = test system: Candida albicans; experiment: Antifungal activity against azole-resistant Candida albicans by broth microdilution assay
Method in brief: (§1)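 Follow-up panel of recent drug-resistant and drug-sensitive clinical Candida isolates, tested alongside quality control strains C. krusei ATCC 6258 and C. parapsilopsis ATCC 22019.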

[2] = test system: Candida albicans; experiment: Antifungal activity against azole-sensitive Candida albicans by broth microdilution assay; method in brief: as §1
[3] = test system: Nakaseomyces glabratus; experiment: Antifungal activity against azole-resistant Candida glabrata by broth microdilution assay; method in brief: as §1
[4] = test system: Pichia kudriavzevii; experiment: Antifungal activity against azole-resistant Candida krusei by broth microdilution assay; method in brief: as §1
[5] = test system: Candida albicans; experiment: Antifungal activity against polyene-resistant Candida albicans by broth microdilution assay; method in brief: as §1
[6] = test system: Nakaseomyces glabratus; experiment: Antifungal activity against polyene-resistant Candida glabrata by broth microdilution assay; method in brief: as §1

Question: What does the source list for `OC(Cn1cncn1)(Cn1cncn1)c1ccc(F)cc1F` [FLUCONAZOLE]?
Answer: IC50 [1]: 256 µg/mL (≈ 836 µM); IC50 [2]: 0.12 µg/mL (≈ 0.392 µM); IC50 [3]: 256 µg/mL (≈ 836 µM); IC50 [4]: 128 µg/mL (≈ 418 µM)

Question: Which results are given for `Oc1cc2c(cc1O)[C@@H]1Oc3cc4c(cc3[C@@H]1CO2)OCO4`?
Answer: IC50 [1]: 32 µg/mL (≈ 107 µM); IC50 [2]: 128 µg/mL (≈ 426 µM); IC50 [3]: 32 µg/mL (≈ 107 µM); IC50 [5]: 128 µg/mL (≈ 426 µM); IC50 [4]: 128 µg/mL (≈ 426 µM); IC50 [6]: 32 µg/mL (≈ 107 µM)

Question: Which IC50 [1] does the source give for `COc1cc2c(cc1O)C[C@H](c1cc3c(cc1O)OCO3)CO2` [HILDEGARDIOL] here?
Answer: The IC50 was ≥ 64 µg/mL.

Question: What about the IC50 [2] of the same compound?
Answer: Its IC50 is > 128 µg/mL.

Question: What about the IC50 [3] of the same compound?
Answer: The IC50 was ≥ 64 µg/mL.

Question: What about the IC50 [5] of the same compound?
Answer: The IC50 was > 128 µg/mL.

Question: What about the IC50 [4] of the same compound?
Answer: The IC50 was > 128 µg/mL.

Question: What about the IC50 [6] of the same compound?
Answer: The IC50 was > 128 µg/mL.

Question: For `C[C@@H]1[C@H](O)[C@@H](C)/C=C/C=C/C=C/C=C/C=C/C=C/C=C/[C@H](O[C@@H]2O[C@H](C)[C@@H](O)[C@H](N)[C@@H]2O)C[C@@H]2O[C@](O)(C[C@@H](O)C[C@@H](O)[C@H](O)CC[C@@H](O)C[C@@H](O)CC(=O)O[C@H]1C)C[C@H](O)[C@H]2C(=O)O` [AMPHOTERICIN B], which IC50 [5] is on record?
Answer: Its IC50 is 3 µg/mL (≈ 3.25 µM).

Question: What about the IC50 [6] of the same compound?
Answer: Its IC50 is 4 µg/mL (≈ 4.33 µM).

Question: Which results are given for `C[C@@H](c1ncncc1F)[C@](O)(Cn1cncn1)c1ccc(F)cc1F` [VORICONAZOLE]?
Answer: IC50 [1]: 4 µg/mL (≈ 11.5 µM); IC50 [2]: 0.007 µg/mL (≈ 0.02 µM); IC50 [3]: 8 µg/mL (≈ 22.9 µM); IC50 [4]: 1 µg/mL (≈ 2.86 µM)

Question: How did the IC50 [1] turn out when `Cc1c(O)c(C)c2c(c1O)C(=O)C[C@@H](c1ccc(O)cc1)O2` [FARREROL] was run?
Answer: The IC50 was > 32 µg/mL.

Question: And the IC50 [2]?
Answer: The IC50 was > 32 µg/mL.

Question: And the IC50 [3]?
Answer: The IC50 was > 32 µg/mL.

Question: What about the IC50 [5] of the same compound?
Answer: The IC50 was > 32 µg/mL.

Question: What about the IC50 [4] of the same compound?
Answer: The IC50 was > 32 µg/mL.

Question: And the IC50 [6]?
Answer: The IC50 was > 32 µg/mL.

From ChEMBL document CHEMBL1148991, “Antifungal flavonoids from Hildegardia barteri” (J Nat Prod, 2005)
